Bioassay records from PubChem BioAssay.
HCV NS3 hel inh – HCV NS3 helicase inhibition. 0.56% of 290,000 active. AID 1800. NS3 helicase DNA unwinding, Cy5 molecular beacon fluorescence. inhibition, % at 10.9 µM;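 active = inhibition above the mean of all tested compounds plus 3 SD, set per campaign, cut at about 35% in these data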;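 note: 0% = DMSO wells and 100% = thioflavine S control wells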
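Measured by: Cy5 fluorescence, 0 and 60 min reads / Assay system: NS3 helicase fragment of HCV / Control set: low DMSO, high thioflavine S at 110 µM / Times: 1 h reaction at 25 °C, ATP-initiated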
PfM18AAP inh-1 – PfM18AAP enzyme inhibition; 1.2% of 290,000 active; inhibition, % at 7.35 µM; recombinant PfM18AAP, H-Glu-NHMec fluorogenic cleavage;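 active = inhibition above the campaign mean inhibition over all tested compounds plus 3 SD, cut at about 28% in these data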;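 note: 0% = plate median of test compound wells and 100% = 2 mM ZnCl2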
p97 inhibitor – blocks human p97 ATPase activity | recombinant p97 ATPase, Kinase-Glo ATP luminescence, 3 h | inhibition, % at 8 µM | 0.42% of 220,000 active; in the data active = inhibition above about 15%;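 note: 0% = DMSO vehicle and 100% = wells lacking enzyme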
CHOP inh – CHOP inhibition in unfolded protein response. AID 2732. inhibition, % at 10 µM. 3.8% of 220,000 active. CHO-K1 CHOP-promoter luciferase, tunicamycin-induced, 15-18 h;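 active = compounds that reduced the stress-induced luciferase reporter signal by more than about 70% of percent inhibition, limit read from the data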;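 note: 0% = tunicamycin plus vehicle and 100% = wells without tunicamycin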
XBP1 UPR activ – adaptive UPR (XBP1) activation; CHO-XBP1 luciferase reporter, IRE1-XBP1 UPR activation, luminescence; percent of tunicamycin response, DMSO as zero; AID 463104; 0.33% of 330,000 active; activation, % at 20 µM;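 active = versus positive control, 20 µM dose yields 30% or more activation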;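 note: 100% = tunicamycin at 10 µg/mL and 0% = DMSO only wells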
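assay system = CHO-XBP1 luciferase reporter cells | amount = 1000 cells/well | buffer or medium = F12 plus 10% FBS | compound dosing = single point, 20 µM final compound, 1% DMSO | incubation = 16-18 h cell attachment at 37 °C, then 6 h compound exposure | detection = Steady-Glo luminescence read | controls = tunicamycin 10 µg/mL and vehicle-only wells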
UPR CHOP act – apoptotic UPR (CHOP) activation. activation, % at 10 µM. 0.34% of 330,000 active. CHO-CHOP luciferase reporter, luminescence; percent of tunicamycin response over DMSO baseline;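 active = at 10 µM dose, activation of 40% or more, normalized to positive control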;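 note: 100% = tunicamycin at 10 µg/mL and 0% = DMSO alone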
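measured by = luciferase luminescence | assay system = CHO-CHOP cells, stable luciferase reporter of PERK-eIF2a-CHOP signalling | amount = 500 reporter cells seeded per well | timing = 6 h compound exposure at 37 °C after overnight seeding | controls = positive tunicamycin 10 µg/mL, negative DMSO alone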
PfM18AAP inh-2 – PfM18AAP inhibition, confirmation. 28% of 2,400 active. inhibition, % at 7.35 µM. AID 2170. recombinant PfM18AAP, H-Glu-NHMec fluorogenic cleavage. shares compounds with PfM18AAP inh-1;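 active = mean inhibition over replicate wells above the hit cutoff set for the earlier primary screen, cut at about 29% in these data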;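 note: 0% = median of test compound wells and 100% = 2 mM ZnCl2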
CTSL1 confirm – Cathepsin L (human) inhibition, confirmation; shares compounds with PfM18AAP inh-1; purified cathepsin L1, Z-Leu-Arg-MCA fluorescence; inhibition, % at 5.96 µM; 2,400 tested, under 10 active;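 active = average inhibition across replicates above the hit cutoff set in the earlier primary screen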;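 note: 0% = median of test compound wells and 100% = Z-Phe-Ala-diazomethylketone 1 µM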
Target sequence (P07711 whole entry, looked up): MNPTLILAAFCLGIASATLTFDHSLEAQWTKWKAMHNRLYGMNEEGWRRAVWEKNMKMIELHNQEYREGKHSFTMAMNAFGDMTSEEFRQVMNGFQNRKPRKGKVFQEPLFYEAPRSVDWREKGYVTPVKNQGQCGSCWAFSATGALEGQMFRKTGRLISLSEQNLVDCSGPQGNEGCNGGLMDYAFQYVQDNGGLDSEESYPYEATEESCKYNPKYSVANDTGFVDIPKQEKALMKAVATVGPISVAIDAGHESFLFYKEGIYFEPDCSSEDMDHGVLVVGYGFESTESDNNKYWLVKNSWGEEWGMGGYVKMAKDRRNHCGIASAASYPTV
Active calls of the source: *; x = not tested or not shown. Hits are enriched below; roughly 4.5% of the tested compounds scored in any of these assays.

SMILES | HCV NS3 hel inh | PfM18AAP inh-1 | p97 inhibitor | CHOP inh | XBP1 UPR activ | UPR CHOP act | PfM18AAP inh-2 | CTSL1 confirm
COc1cc(/C=N/N2CCN(Cc3ccccc3)CC2)cc(OC)c1OC(C)=O | -5 | 36* | x | x | -4 | 2 | 3 | 3
O=C(COC(=O)COc1ccccc1Cc1ccccc1)Nc1cccnc1Cl | 5 | 3 | -9 | 11 | 1 | 3 | x | x
CCOC(=O)c1c(NC(=O)CSc2ncn[nH]2)sc(C(C)=O)c1C | 0 | 33* | x | x | -1 | -1 | 23 | 5
COCCN(C(=O)C1CC(=O)N(Cc2ccc(C)cc2)C1)c1c(N)n(CC(C)C)c(=O)[nH]c1=O (centres undefined) | x | x | x | x | -2 | 1 | x | x
CN(C)C(=S)Nc1ccc(Cc2ccncc2)cc1 | 6 | 21 | x | x | -3 | -1 | x | x
NC(=O)c1c(NC(NC(=O)c2ccco2)C(=O)c2ccc(Cl)cc2)sc2c1CCCC2 (centres undefined) | 0 | 38* | 0 | 38 | -3 | -1 | -22 | 1
COc1ccc(CCn2c(SCC(=O)Nc3cc(C)on3)nc3ccccc3c2=O)cc1OC | -3 | -1 | 6 | 57 | 23 | 3 | x | x
O=C(NNC(=O)c1ccc2ccccc2c1O)Nc1ccc(F)cc1 | 10 | 34* | x | x | -2 | 3 | -3 | 3
Cc1ccc(N2C(=O)c3ccccc3C2C(=O)c2cc(C)ccc2O)cc1 (centres undefined) | 8 | 55* | 10 | 13 | 6 | 3 | 24 | 2
O=C(NCCCN1CCOCC1)C(=O)NCc1ccco1 | -1 | 9 | 3 | -10 | -1 | -2 | x | x
CC1CC(C)CN(C(=O)C2CCC(CNS(=O)(=O)c3ccccc3)CC2)C1 (centres undefined) | 5 | 6 | x | x | -8 | 3 | x | x
S=C(NCCc1ccccc1)Nc1c(Cl)cccc1Cl | -34 | 41* | 7 | 0 | -1 | 2 | -4 | -5
Cc1cccc(Nc2nc(-c3ccc(O)c(O)c3)cs2)n1 | -5 | 54* | x | x | 17 | 100* | 28 | -5
Cc1cc(C)c2c(=O)n(CC(=O)NCCCN3CCN(c4ccccc4F)CC3)sc2n1 | -9 | 47* | 3 | 1 | 27 | 16 | -9 | 0
O=S(=O)(Nc1ccc2c(c1)nc1n2CCN(Cc2ccccc2)C1)c1ccccc1 | -13 | 60* | 4 | 1 | -3 | 0 | -28 | 4
CCCN1CC(O)=C(C#N)C1=O | -4 | -9 | 7 | 3 | 1 | 0 | x | x
COc1cc(-c2cc(=O)c3c(O)c(OC)c(OC)c(O)c3o2)ccc1O | 7 | 49* | 2 | 66 | 10 | -2 | 32* | 3
COc1cccc(NC(=O)c2cc3cccc(OC)c3o/c2=N\O)c1 | 11 | 51* | x | x | 1 | 8 | 17 | -1
Cn1c(=O)c2c(SCc3cccnc3)nc(CC(C)(C)C)nc2n(C)c1=O | -14 | -17 | -6 | 57 | 8 | 2 | x | x
Cc1ccc(N2CC(C(=O)Nc3cccnc3)CC2=O)cc1C (centres undefined) | -4 | -3 | x | x | -3 | 0 | x | x
N#C/C(=C\Nc1ccc2c(c1)OCCO2)c1nc(-c2ccccc2)cs1 | 7 | 0 | 6 | -17 | 6 | 0 | x | x
CS(=O)(=O)O/N=C1\CCCCC1c1ccc([N+](=O)[O-])cc1[N+](=O)[O-] (centres undefined) | 8 | 0 | x | x | 3 | 1 | x | x
CSc1nc(=S)n(-c2cc(C)ccc2C)c(C)c1C(C)=O | -7 | 2 | x | x | -4 | 1 | x | x
Cc1c(Cc2ccccc2)c(=O)oc2c(O)c(O)ccc12 | 17 | 47* | -2 | -8 | 1 | 0 | 23 | 8
Cc1nc(N)sc1-c1csc(N(C)c2ccc(O)cc2)n1 | 14 | 33* | 9 | 25 | 4 | 5 | -25 | 0
Nc1cc(Cl)nnc1Cl | 0 | -8 | 3 | 5 | 1 | 2 | x | x
